Converted amounts (≈) assume the structure as drawn.
Columns and labels:
[1] = Half life was determined in fasted rats using cassette dosing technique.; type: ADME, organism-based; conditions: rat, in vivo
Method in brief: (§1)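 Fasted rats (n = 3/4) received cassette doses of 4–5 compounds per experiment at 1–5 mg/kg of each inhibitor. Each study included a control compound previously characterized in a single-compound experiment, to validate the data set and detect problems such as saturation of elimination.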

[2] = Bioavailability in rat (fasted) using cassette dosing; type: ADME, organism-based; conditions: in vivo; method in brief: as §1
[3] = Solubility was determined at a pH of […]; type: physicochemical; conditions: pH 7
Stromelysin-1 = Stromelysin-1 (Homo sapiens, UniProt P08254); assay: Inhibitory activity against human matrix metalloprotease-3 (MMP-3) ([…])
Interstitial collagenase = target: T1, Interstitial collagenase (Homo sapiens, UniProt P03956); assay: Inhibitory activity against human matrix metalloprotease-1 in quenched fluorescence assay at […]
T1 sequence (P03956 whole entry): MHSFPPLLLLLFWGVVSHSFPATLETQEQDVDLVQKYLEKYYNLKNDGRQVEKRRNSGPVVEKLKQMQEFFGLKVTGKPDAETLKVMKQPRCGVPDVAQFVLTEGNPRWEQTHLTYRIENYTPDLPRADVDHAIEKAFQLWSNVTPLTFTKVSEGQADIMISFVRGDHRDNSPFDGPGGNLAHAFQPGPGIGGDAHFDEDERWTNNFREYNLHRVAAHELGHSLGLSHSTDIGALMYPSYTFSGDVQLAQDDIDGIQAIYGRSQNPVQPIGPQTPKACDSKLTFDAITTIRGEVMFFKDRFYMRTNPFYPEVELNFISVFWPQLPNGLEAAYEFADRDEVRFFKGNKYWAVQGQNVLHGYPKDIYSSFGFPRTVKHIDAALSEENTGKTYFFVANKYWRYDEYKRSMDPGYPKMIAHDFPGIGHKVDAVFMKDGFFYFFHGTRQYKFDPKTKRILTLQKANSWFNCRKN
Method in brief: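 Quenched fluorescence assay using truncated human recombinant enzymes expressed in E. coli, at final concentrations of 8 nM for MMP-1 and 16 nM for MMP-3. Substrate was Mca-Pro-Leu-Gly-Leu-Dpa-Ala-Arg-NH₂ at 4 μM, at 25 °C, in 50 mM Tris pH 7.5, 0.2 M NaCl, 5 mM CaCl₂, 0.02% Brij-35. Fluorescence (ex 328/em 393 nm) was read kinetically for 30 min. Eight inhibitor concentrations were tested and IC50 was fitted from Vi/V0.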

[4] = target: 72 kDa type IV collagenase (Homo sapiens, UniProt P08253); assay: Inhibitory activity against matrix metalloprotease-2 (MMP-2) in quenched fluorescence assay at […]
Method in brief: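 Full-length human recombinant proMMP-2 from CHO cells was activated with 1 mM APMA for 45 min and used at 1 nM final. Cleavage of 4 μM Mca-Pro-Leu-Gly-Leu-Dpa-Ala-Arg-NH₂ was followed at 25 °C in Tris pH 7.5/NaCl/CaCl₂/Brij-35 buffer, with fluorescence read kinetically for 30 min. IC50 came from 8 inhibitor concentrations.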

Collagenase 3 [5] = target: T2, Collagenase 3 (Homo sapiens, UniProt P45452); assay: Inhibitory activity against human matrix metalloprotease-13 in quenched fluorescence assay at pH 7.4
Collagenase 3 [6] = target: T2, Collagenase 3; assay: Inhibition of human matrix metalloprotease-13 at pH 7.4

72 kDa type IV collagenase, sequence (P08253 whole entry): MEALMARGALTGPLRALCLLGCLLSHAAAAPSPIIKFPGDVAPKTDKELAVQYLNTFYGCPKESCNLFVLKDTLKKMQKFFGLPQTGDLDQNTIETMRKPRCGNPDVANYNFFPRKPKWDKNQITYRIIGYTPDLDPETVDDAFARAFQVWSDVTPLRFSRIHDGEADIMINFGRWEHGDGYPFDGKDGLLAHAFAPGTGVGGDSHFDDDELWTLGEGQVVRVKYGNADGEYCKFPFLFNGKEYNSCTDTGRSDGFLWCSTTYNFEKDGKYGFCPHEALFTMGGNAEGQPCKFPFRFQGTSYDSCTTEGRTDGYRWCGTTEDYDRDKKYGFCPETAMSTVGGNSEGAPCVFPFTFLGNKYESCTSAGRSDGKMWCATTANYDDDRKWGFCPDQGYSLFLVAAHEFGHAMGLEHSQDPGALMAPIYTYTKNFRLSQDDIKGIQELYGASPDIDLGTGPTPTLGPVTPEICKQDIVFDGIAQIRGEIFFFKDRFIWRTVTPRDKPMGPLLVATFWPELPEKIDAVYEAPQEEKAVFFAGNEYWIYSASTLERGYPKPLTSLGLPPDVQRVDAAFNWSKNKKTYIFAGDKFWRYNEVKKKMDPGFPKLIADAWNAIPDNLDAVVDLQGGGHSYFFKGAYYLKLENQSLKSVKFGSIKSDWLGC
Stromelysin-1, sequence (P08254 whole entry): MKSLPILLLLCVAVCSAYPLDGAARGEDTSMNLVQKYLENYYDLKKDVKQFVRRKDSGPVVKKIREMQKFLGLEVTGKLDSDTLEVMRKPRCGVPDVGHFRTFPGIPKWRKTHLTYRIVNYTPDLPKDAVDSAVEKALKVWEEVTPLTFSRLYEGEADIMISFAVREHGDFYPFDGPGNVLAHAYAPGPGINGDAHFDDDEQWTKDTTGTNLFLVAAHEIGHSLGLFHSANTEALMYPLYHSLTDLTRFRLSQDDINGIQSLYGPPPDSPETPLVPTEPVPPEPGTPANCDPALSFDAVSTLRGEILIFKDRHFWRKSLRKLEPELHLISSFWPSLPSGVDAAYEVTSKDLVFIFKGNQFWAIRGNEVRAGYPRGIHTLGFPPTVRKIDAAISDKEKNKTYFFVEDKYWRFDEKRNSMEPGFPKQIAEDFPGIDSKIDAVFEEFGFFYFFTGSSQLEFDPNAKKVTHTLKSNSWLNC

Row | Structure (SMILES) | half-life [1] [h] | bioavailability [2] [%] | solubility [3] [µg/mL] | IC50 (Stromelysin-1) [µM] | IC50 (Interstitial collagenase) [µM] | IC50 [4] [µM] | IC50 (Collagenase 3 [5]) [µM] | IC50 (Collagenase 3 [6]) [µM]
1 | COc1ccc(C#Cc2ccc(S(=O)(=O)NC(CC#Cc3ccccc3)C(=O)O)cc2)cc1 (configuration not stated) | 0.7 | 26 | 20 (≈ 43.5 µM) | 4.36 | > 10 | 0.009 | 0.035 | –
2 | O=C(O)C(CC#Cc1ccccc1)NS(=O)(=O)c1ccc(-c2ccc(Oc3ccccc3)cc2)cc1 (configuration not stated) | – | – | – | 4.56 | > 10 | 1.47 | 2.15 | –
3 | COc1ccc(-c2ccc(S(=O)(=O)NC(CC#CCN3CCN(C(=O)OC(C)(C)C)CC3)C(=O)O)cc2)cc1 (configuration not stated) | – | – | – | > 10 | > 10 | 0.661 | – | –
4 | COc1ccc(-c2ccc(S(=O)(=O)NC(CC#CCN3CCCC3)C(=O)O)cc2)cc1 (configuration not stated) | – | – | – | > 10 | > 10 | 0.1 | – | –
5 | COCC#CCC(NS(=O)(=O)c1ccc(-c2ccc(OC)cc2)cc1)C(=O)O (configuration not stated) | – | – | 5800 (≈ 14400 µM) | – | 6.15 | 0.02 | 0.076 | –
6 | O=C(O)C(CC#CCN1CCCC1)NS(=O)(=O)c1ccc(-c2ccccc2)cc1 (configuration not stated) | – | – | – | > 10 | > 10 | 0.38 | 3.05 | –
7 | Cc1ccc(C#Cc2ccc(S(=O)(=O)NC(CC#Cc3ccccc3)C(=O)O)cc2)cc1 (configuration not stated) | – | – | – | 22.1 | > 10 | 0.019 | 0.089 | –
8 | COCC#CCC(NS(=O)(=O)c1ccc(-c2ccc(Br)cc2)cc1)C(=O)O (configuration not stated) | – | – | 12000 (≈ 26500 µM) | 3.33 | 24.8 | 0.017 | 0.147 | –
9 | COc1ccc(-c2ccc(S(=O)(=O)NC(C(=O)O)[C@@H](C#Cc3ccccc3)OCc3ccccc3)cc2)cc1 (some centres not stated) | – | – | – | 4.27 | > 10 | 0.008 | 0.014 | –
10 | CCOc1cccc(-c2ccc(S(=O)(=O)NC(CC#Cc3ccccc3)C(=O)O)cc2)c1 (configuration not stated) | – | – | – | – | > 10 | 2.39 | > 1.6 | –
11 | COc1ccc(-c2ccc(S(=O)(=O)NC(CC#CCN3CCN(S(C)(=O)=O)CC3)C(=O)O)cc2)cc1 (configuration not stated) | – | – | – | > 10 | > 10 | 1.16 | – | –
12 | O=C(O)C(CC#CCOc1ccccc1)NS(=O)(=O)c1ccc(-c2ccc(Br)cc2)cc1 (configuration not stated) | – | – | – | 1.81 | > 10 | 0.023 | 0.254 | –
13 | O=C(Nc1ccc(S(=O)(=O)NC(CC#CCOc2ccccc2)C(=O)O)cc1)c1ccc(Br)cc1 (configuration not stated) | – | – | 50 (≈ 89.7 µM) | 2.85 | > 10 | 0.009 | – | –
14 | COc1ccc(S(=O)(=O)c2ccc(S(=O)(=O)NC(CC#Cc3ccccc3)C(=O)O)s2)cc1 (configuration not stated) | – | – | – | > 10 | > 10 | > 10 | > 10 | –
15 | COc1ccc(-c2ccc(S(=O)(=O)NC(CC#Cc3cccc(N4CCOCC4)c3)C(=O)O)cc2)cc1 (configuration not stated) | 0.1 | 7 | 580 (≈ 1110 µM) | 3.52 | 3.66 | 0.016 | 0.024 | –
16 | COCC#CCC(NS(=O)(=O)c1ccc(NC(=O)N2CCOCC2)cc1)C(=O)O (configuration not stated) | – | – | – | > 10 | > 10 | 2.77 | > 10 | –
17 | CO[C@H](C#Cc1ccccc1)C(NS(=O)(=O)c1ccc(-c2ccc(SC)cc2)cc1)C(=O)O (some centres not stated) | – | – | 120 (≈ 249 µM) | 5.1 | 3.4 | 0.008 | 0.033 | –
18 | COCCOc1ccc(-c2ccc(S(=O)(=O)NC(CC#Cc3ccccc3)C(=O)O)cc2)cc1 (configuration not stated) | – | – | – | 2.43 | > 10 | 0.026 | 0.05 | –
19 | COc1ccc(C#Cc2ccc(S(=O)(=O)NC(CC#CCN3CCOCC3)C(=O)O)cc2)cc1 (configuration not stated) | 3.6 | 12 | 151000 (≈ 313000 µM) | 6.6 | – | 0.028 | – | –
20 | COc1ccc(-c2ccc(S(=O)(=O)NC(C(=O)O)[C@@H](C#Cc3ccccc3)OC)cc2)cc1 (some centres not stated) | – | – | – | 3.7 | 4.2 | 0.031 | 0.081 | –
21 | COCC#CCC(NS(=O)(=O)c1ccc(NC(=O)c2ccc(Br)cc2)cc1)C(=O)O (configuration not stated) | – | – | – | 8.62 | > 10 | 0.006 | 0.27 | –
22 | COCC#CCC(NS(=O)(=O)c1ccc(NC(=O)c2ccc(OC)cc2)cc1)C(=O)O (configuration not stated) | – | – | 3200 (≈ 7170 µM) | 9 | > 10 | 0.008 | – | –

Row | Structure (SMILES) | half-life [1] [h] | bioavailability [2] [%] | solubility [3] [µg/mL] | IC50 (Stromelysin-1) [µM] | IC50 (Interstitial collagenase) [µM] | IC50 [4] [µM] | IC50 (Collagenase 3 [5]) [µM] | IC50 (Collagenase 3 [6]) [µM]
23 | O=C(O)C(CC#Cc1ccccc1)NS(=O)(=O)c1ccc(-c2ccc(-c3ccccc3)cc2)cc1 (configuration not stated) | – | – | – | > 10 | > 10 | 0.029 | 0.059 | –
24 | COc1ccc(-c2ccc(S(=O)(=O)NC(CC#CCN3CCN(c4ccccc4)CC3)C(=O)O)cc2)cc1 (configuration not stated) | – | – | – | > 10 | > 10 | 0.547 | – | –
25 | O=C(O)C(CC#Cc1ccccc1)NS(=O)(=O)c1ccc(Oc2ccccc2)cc1 (configuration not stated) | – | – | – | 4.56 | > 10 | 1.48 | 2.15 | –
26 | CSc1ccc(-c2ccc(S(=O)(=O)NC(CC#Cc3ccccc3)C(=O)O)cc2)cc1 (configuration not stated) | – | – | – | 3.4 | 0.631 | 0.006 | 0.016 | –
27 | COc1ccc(-c2ccc(S(=O)(=O)NC(CC#Cc3ccc(N4CCOCC4)cc3)C(=O)O)cc2)cc1 (configuration not stated) | – | – | – | 14.6 | > 10 | 0.158 | – | –
28 | COc1ccc(S(=O)(=O)c2csc(S(=O)(=O)NC(CC#Cc3ccccc3)C(=O)O)c2)cc1 (configuration not stated) | – | – | – | > 10 | > 10 | > 10 | > 10 | –
29 | COc1ccc(-c2ccc(S(=O)(=O)NC(CC#Cc3ccccc3)C(=O)O)cc2)cc1 (configuration not stated) | 1.7 | 49 | 20 (≈ 45.9 µM) | 2.28 | 2 | 0.012 | 0.021 | –
30 | O=C(O)C(CC#Cc1ccccc1)NS(=O)(=O)c1ccc(/N=N/c2ccccc2)cc1 (configuration not stated) | – | – | – | 16.3 | – | 0.087 | – | –
31 | COc1ccc(-c2ccc(S(=O)(=O)NC(CC#CCc3ccccc3)C(=O)O)cc2)cc1 (configuration not stated) | – | – | – | 0.777 | 3.34 | 0.033 | 0.022 | –
32 | CSc1ccc(-c2ccc(S(=O)(=O)NC(CC#CCN3CCOCC3)C(=O)O)cc2)cc1 (configuration not stated) | – | – | – | 5.06 | 11.5 | 0.024 | – | –
33 | COc1ccc(C(=O)Nc2ccc(S(=O)(=O)NC(CC#CCOc3ccccc3)C(=O)O)cc2)cc1 (configuration not stated) | – | – | 410 (≈ 806 µM) | 3.92 | > 10 | 0.009 | 0.226 | –
34 | COc1ccc(-c2ccc(S(=O)(=O)NC(CC#CCN3CCOCC3)C(=O)O)cc2)cc1 (configuration not stated) | – | – | – | 10.7 | 13.7 | 0.104 | – | –
35 | CCCCOc1ccc(S(=O)(=O)NC(CC#Cc2ccccc2)C(=O)O)cc1 (configuration not stated) | – | – | – | 15.4 | – | – | 2.04 | –
36 | COc1ccc(C#Cc2ccc(S(=O)(=O)NC(CC#Cc3ccccc3)C(=O)O)s2)cc1 (configuration not stated) | – | – | – | 10.1 | – | 0.046 | – | 0.145
37 | COCC#CCC(NS(=O)(=O)c1ccc(NC(=O)N2CCCC2)cc1)C(=O)O (configuration not stated) | – | – | – | > 10 | > 10 | 0.567 | 16.9 | –
38 | O=C(O)C(CC#Cc1ccccc1)NS(=O)(=O)c1ccc(-c2ccc(F)cc2)cc1 (configuration not stated) | – | – | – | 8.9 | 5.6 | 0.175 | 0.231 | –
39 | O=C(Nc1ccc(S(=O)(=O)NC(CC#Cc2ccccc2)C(=O)O)cc1)c1ccc(Cl)cc1 (configuration not stated) | – | – | – | 3.57 | > 10 | 0.006 | 0.127 | –
40 | COCCOCOCC#CCC(NS(=O)(=O)c1ccc(-c2ccc(OC)cc2)cc1)C(=O)O (configuration not stated) | – | – | – | 2.34 | 6.51 | 0.033 | 0.088 | –
41 | O=C(Nc1ccc(S(=O)(=O)NC(CC#CCN2CCOCC2)C(=O)O)cc1)c1ccc(Br)cc1 (configuration not stated) | – | – | 4400 (≈ 7990 µM) | 17.4 | > 10 | 0.012 | 0.344 | –
42 | COc1ccc(-c2ccc(S(=O)(=O)NC(CC#Cc3ccccc3)C(=O)O)s2)cc1 (configuration not stated) | – | – | 30 (≈ 67.9 µM) | 1.32 | 3.25 | 0.02 | – | –
43 | O=C(O)C(CC#CCN1CCOCC1)NS(=O)(=O)c1ccc(-c2ccccc2)cc1 (configuration not stated) | – | – | – | > 10 | > 10 | 0.297 | – | –
44 | O=C(O)C(CC#Cc1ccccc1)NS(=O)(=O)c1ccc(-c2ccc3c(c2)OCO3)cc1 (configuration not stated) | – | – | 80 (≈ 178 µM) | 5.44 | 10.3 | 0.029 | 0.104 | –

From ChEMBL document CHEMBL1134384, “Development of new carboxylic acid-based MMP inhibitors derived from functionalized propargylglycines” (J Med Chem, 2001)
